A selection: hits, their analogues and other compounds. The true share with any hit is near 3%.
HTR1A agonist: human 5-HT1a receptor agonists, primary screen, cell-based, CHO, Ga15 NFAT-bla reporter; 5-hydroxytryptamine receptor 1A (Homo sapiens), P08908; CHO 5-HT1a Ga15 NFAT-bla reporter, FRET ratio; 0% basal, 100% maximal reference agonist; activation, % at 10 µM; 65,000 tested, 0.56% active; AID 567, 2006;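 active = activation above the screen-wide mean activation plus 3 SD, cut at about 19% in these data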;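 note: 0% = DMSO wells and 100% = 5-CT at EC100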
Target sequence (P08908 whole entry, looked up): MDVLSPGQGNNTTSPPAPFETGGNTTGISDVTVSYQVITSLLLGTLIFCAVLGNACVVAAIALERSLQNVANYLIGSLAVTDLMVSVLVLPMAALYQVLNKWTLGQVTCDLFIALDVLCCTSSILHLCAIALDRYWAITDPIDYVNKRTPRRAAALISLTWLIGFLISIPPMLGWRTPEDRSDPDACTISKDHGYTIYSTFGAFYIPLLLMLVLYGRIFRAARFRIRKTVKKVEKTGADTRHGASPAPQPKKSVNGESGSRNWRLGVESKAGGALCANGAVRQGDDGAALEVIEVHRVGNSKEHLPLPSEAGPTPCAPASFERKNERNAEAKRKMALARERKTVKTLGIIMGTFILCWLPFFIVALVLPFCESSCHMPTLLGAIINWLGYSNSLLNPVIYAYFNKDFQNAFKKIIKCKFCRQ
5HT1E ag: 5-HT1E receptor agonists, primary screen, cell-based, HTS; 5-hydroxytryptamine receptor 1E (Homo sapiens), P28566; CHO 5-HT1E Ga15 NFAT-bla reporter, FRET; 0% DMSO wells, 100% control agonist wells; activation, % at 6 µM; 65,000 tested, 0.69% active; AID 574, 2007;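 active = activation above a set limit, the screen-wide mean activation plus 3 SD, cut at about 8.5% in these data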;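 note: 100% = positive control agonist at 1 µM giving full maximal response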
S1P3 ag: human S1P3 receptor agonists, primary screen, cell-based, primary and confirmation, NFAT-BLA reporter; S1P3 NFAT-BLA reporter cells, agonism, FRET ratio; relative to 1 µM S1P, basal subtracted; activation, % at 4.5 µM; 60,000 tested, 0.1% active;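 active = activation above the screen-wide mean plus 3 SD, cut at about 4.5% in these data, passing the limit was not always enough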
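Material: Human S1P3 NFAT-BLA reporter CHO cells | Incubation: Overnight plating, 4 h compound 37 °C, 2 h substrate RT | Signal: FRET β-lactamase substrate fluorescence, excitation 405 nm, 460/535 nm emission ratio, background-subtracted | Compound: 4.5 µM final, single dose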
5HT1E antag: 5-HT1E receptor antagonists, primary screen, cell-based, HTS. 5-hydroxytryptamine receptor 1E (Homo sapiens), P28566. CHO 5-HT1E Ga15 NFAT-bla reporter, FRET, antagonist. inhibition, % at 6 µM. 65,000 tested, 0.99% active. AID 571, 2007;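 active = inhibition above a set limit, the mean inhibition across every tested compound plus 3 SD, cut at about 29% in these data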;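 note: signal is the 460 over 535 nm emission ratio of beta-lactamase substrate; 0% = agonist plus DMSO wells and 100% = wells without agonist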
S1P1 ag pot: S1P1 agonists and agonism potentiators, primary screen, cell-based, primary and confirmation screens, CRE-bla reporter | Sphingosine 1-phosphate receptor 1 (Homo sapiens), P21453 | S1P1 CRE-bla cells, forskolin, beta-lactamase FRET, potentiator mode; S1P1 agonist co-added at EC20, 2 nM; 100% = saturating reference agonist, 0% = basal | activation, % at 9.5 µM | 56,000 tested, 0.57% active | AID 449, 2006;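 active = activation above a cutoff set at the mean activation of all tested compounds plus 3 SD, cut at about 54% in these data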;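 note: forskolin at 4 µM as EC80 and the EC20 agonist is SEW2871; 100% = SEW2871 at its EC100 plus forskolin at EC80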
5HT1a antag: human 5-HT1a receptor antagonists, primary screen, cell-based, CHO, Ga15 NFAT-bla reporter; 62,000 tested, 0.68% active; AID 612, 2007; CHO 5-HT1a Ga15 NFAT-bla reporter, antagonist mode; inhibition, % at 10 µM;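 active = inhibition above the mean of all tested compounds plus 3 SD, cut at about 43% in these data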;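 note: receptor stimulated by 5-CT agonist at 100 nM near EC80; beta-lactamase reporter measured by ratiometric fluorescence of a cleavable substrate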
The depositor's hits bear a star; · = no result shown.

SMILES | HTR1A agonist | 5HT1E ag | S1P3 ag | 5HT1E antag | S1P1 ag pot | 5HT1a antag
COc1ccc(COC(=O)C2=C(C)NC(=O)NC2c2ccc(O)c(OC)c2)cc1 (stereo not given) | -3 | 0 | 0 | -1 | 15 | 0
COc1ccc(C2=Nn3c(nnc3-c3ccccc3OC)SC2)cc1OC | -1 | 2 | 0 | 87* | -62 | 75*
O=C(Cn1cnc2ccccc2c1=O)NCCC(=O)N1CCN(c2ccccc2)CC1 | -1 | -1 | 0 | -1 | 1 | -11
O=C(OCC(=O)N1CCN(C(=O)c2ccco2)CC1)c1ccccc1OCc1ccc(Cl)cc1 | 1 | -1 | 1 | -6 | 2 | -5
CN(C)Cc1cc(C(C)(C)c2cc(CN(C)C)c(O)c(CN(C)C)c2)cc(CN(C)C)c1O | 75* | 0 | 0 | -11 | 17 | -10
CN(C)CCCN1C(=O)C(=O)/C(=C(/O)c2ccc3c(c2)OCCO3)C1c1ccccn1 (stereo not given) | 81* | 0 | -1 | 2 | 4 | -1
Fc1cccc(-c2cc3nc4c(c(N5CCC6(CC5)OCCO6)n3n2)CCCC4)c1 | -1 | -1 | · | 17 | · | -3
Cc1oc(-c2ccc(Cl)cc2)nc1CN1CCC(C(=O)N2CCN(c3ccccn3)CC2)CC1 | 1 | 0 | -1 | 3 | -9 | -2
O=C(Cc1ccccc1)Nc1ccc(NC(=O)c2ccco2)nc1 | -4 | 0 | 0 | 13 | -12 | 1
N#Cc1cc2c(=O)n3ccccc3nc2n(Cc2cccnc2)c1=O | 37* | 8 | 7 | -10 | -49 | -47
CC1=C(C(=O)OC2CCCCCC2)C(c2ccc(C)o2)C2=C(CCCC2=O)N1 (stereo not given) | -2 | -1 | -2 | 10 | -6 | 27
COc1cc(S(=O)(=O)N2CCN(C)CC2)c(OC)cc1Br | -2 | 0 | 1 | -4 | 6 | ·
Cc1cc(C)nc(Nc2nc(=O)c3ccccc3s2)n1 | 1 | 1 | -1 | -15 | -25 | 62*
N#Cc1c(N)nc(SCc2ccccc2)c(C#N)c1-c1ccco1 | 3 | 1 | 1 | 18 | -45 | -16
CCC(=O)Nc1cc(C)c(NC(=O)c2ccccc2OC)cn1 | -2 | 14* | 0 | -2 | 0 | -16
O=S1(=O)Nc2c(ccc3cccnc23)-c2ccccc21 | -4 | 7 | -1 | 61* | 118* | 74*
CCOC(=O)Cc1c(C)c2ccc(N(CC)CC)cc2oc1=O | 25* | 7 | 3 | -2 | -25 | -27
COc1cc(-c2nnc3sc(-c4cccs4)nn23)cc(OC)c1OC | 5 | 0 | 1 | 38* | -3 | -20
CN1C(=O)CC(N2CCN(c3ccc(Cl)c(Cl)c3)CC2)C1=O (stereo not given) | 4 | 0 | -5 | 40* | -1 | ·
COc1cccc(C(=O)Nc2ccc3nc(N4CCN(c5ncccn5)CC4)cc(C)c3c2)c1OC | 4 | 1 | · | 30* | · | 24
CCOc1ccccc1C(=O)N1CCCCC1C (stereo not given) | -1 | -1 | 0 | -3 | -14 | 3
O=C(Nc1ccc(N2CCOCC2)c(Cl)c1)c1cccc(F)c1 | -3 | 0 | -1 | 5 | 88* | 2
COc1ccc(C2=Nn3c(nnc3-c3cccnc3)SC2)cc1OC | 1 | 0 | 2 | 34* | -52 | ·
CCOC(=O)C1=C(N)Oc2cc(C)n(CCc3ccc(OC)c(OC)c3)c(=O)c2C1c1cccnc1 (stereo not given) | -1 | -1 | 0 | 30* | -12 | 0
COc1cccc(-c2nnc3sc(C4CCCCC4)nn23)c1 | 2 | -1 | -1 | 25 | 80* | ·
SMILES | HTR1A agonist | 5HT1E ag | S1P3 ag | 5HT1E antag | S1P1 ag pot | 5HT1a antag
CS(=O)(=O)N1CCC(C(=O)Nc2ccccc2Sc2ccccc2)CC1 | 0 | 0 | 0 | 2 | 9 | 12
O=C(CSc1nccn1-c1ccccc1)Nc1ccc2c(c1)OCO2 | -3 | -1 | -2 | 10 | -1 | 11
Cc1ccc(C)c(-c2nnc(OCC(=O)Nc3cc(C)on3)c3ccccc23)c1 | -2 | 0 | 1 | 5 | -15 | 22
CCCN1CCN(CCCNC(=O)Cn2cc3c(n2)CCCC3)CC1 | -2 | -1 | 0 | -4 | -33 | 10
CCC(C)(C(=O)NC1CCCCC1)N(Cc1ccco1)C(=O)c1ccc2c(c1)OCO2 (stereo not given) | -1 | -1 | -1 | -6 | 3 | 44*
CC(C)c1nc(SCC(=O)NCc2ccccc2)n[nH]1 | -4 | 1 | 0 | -4 | 3 | -9
CCOC(=O)C1CCCCN1Cc1ccccc1C(F)(F)F (stereo not given) | -3 | -1 | 0 | -2 | 10 | -5
O=C(CCCN1CCC(O)(c2ccc(Cl)cc2)CC1)c1ccc(F)cc1 | · | 0 | -3 | -4 | 14 | ·
COc1cc(C2C3=C(Nc4ncnn42)c2ccccc2CC3)cc(OC)c1OC (stereo not given) | -1 | 0 | -1 | 61* | -40 | 14
CC(C)n1c(=N)c(C(=O)NCCc2ccccc2)cc2c(=O)n3ccccc3nc21 | 52* | 13* | 6.3* | -13 | -245 | -69
COc1cc2c(cc1OC)-c1cc(NC3CCCCCCC3)nc(=O)n1CC2 | 2 | 0 | 1 | 52* | -20 | 29
O=S(=O)(c1ccc(S(=O)(=O)N(Cc2ccco2)Cc2ccccc2Cl)cc1)N1CCCC1 | 0 | 0 | 1 | 3 | 6 | 9
Cc1cc(SCC#N)n2nc(C)c(-c3ccccc3)c2n1 | 0 | 0 | 0 | 57* | -38 | 2
Cc1ccccc1C(=O)Nc1cccc(NC(=O)Cn2cnc3c(=O)n(C)c(=O)n(C)c32)c1 | -1 | 0 | -1 | 1 | 2 | -1
COc1ccc(-c2nn3c(-c4cccc(C)c4)nnc3s2)cc1OC | 3 | 2 | 0 | 18 | -68 | -19
Cc1cc(C2=CC(C)(c3cc(C)oc3C)Nc3nc(C(F)(F)F)nn32)c(C)o1 (stereo not given) | -5 | -1 | 0 | 16 | 25 | 60*
CCOC(=O)c1c(C)oc2c1c(C=NCC1CCCO1)c(O)c1ccccc12 (stereo not given) | -3 | 0 | -1 | 31* | 1 | 64*
O=C(CSc1nc2ccccc2c(=O)[nH]1)Nc1ccc(S(=O)(=O)N2CCCC2)cc1 | 1 | 0 | -1 | -6 | 37 | 18
